Screening data deposited in PubChem BioAssay by several laboratories.
HSP90 inh: HSP90 inhibitors, primary screen, cell lysate, luminescence; Heat shock protein HSP 90 (rabbit reticulocyte lysate; luciferase refolding); Rabbit reticulocyte lysate, luciferase refolding luminescence, 3 h; inhibition, % at 5.6 µM; 290,000 compounds, 0.91% hits;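 active means inhibition above the screen-wide mean plus 3 SD, computed separately per campaign, cut at about 16% in these data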;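 further: inhibitors lower the luminescence because luciferase stays unfolded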
C8 TRAIL sens: viability loss with TRAIL in NB7+C8 cells, primary screen, TRAIL sensitizer project, cell-based, ATPlite luminescence; inhibition (viability loss, TRAIL sensitization), % at 10 µM; 360,000 compounds, 1% hits; AID 624354, 2012;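 active means compounds causing at least 50% loss of cell viability in the single-dose screen, relative to plate controls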
FLuc act counter: FLuc activators, initial screening, artefact control for FLuc-dependent activation tests, biochemical, ATPlite luminescence; Luciferin 4-monooxygenase (Photinus pyralis), P08659; ATPlite luciferase biochemical, 10 min; 0 = ATP-free wells, 1 = DMSO control; activation factor at 10 µM; 200,000 tested, under 10 active; AID 1027, 2008;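 active means luciferase activation factor, scaled between plate controls, of at least 2 with compound at 10 µM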
Target sequence (P08659 whole entry, looked up): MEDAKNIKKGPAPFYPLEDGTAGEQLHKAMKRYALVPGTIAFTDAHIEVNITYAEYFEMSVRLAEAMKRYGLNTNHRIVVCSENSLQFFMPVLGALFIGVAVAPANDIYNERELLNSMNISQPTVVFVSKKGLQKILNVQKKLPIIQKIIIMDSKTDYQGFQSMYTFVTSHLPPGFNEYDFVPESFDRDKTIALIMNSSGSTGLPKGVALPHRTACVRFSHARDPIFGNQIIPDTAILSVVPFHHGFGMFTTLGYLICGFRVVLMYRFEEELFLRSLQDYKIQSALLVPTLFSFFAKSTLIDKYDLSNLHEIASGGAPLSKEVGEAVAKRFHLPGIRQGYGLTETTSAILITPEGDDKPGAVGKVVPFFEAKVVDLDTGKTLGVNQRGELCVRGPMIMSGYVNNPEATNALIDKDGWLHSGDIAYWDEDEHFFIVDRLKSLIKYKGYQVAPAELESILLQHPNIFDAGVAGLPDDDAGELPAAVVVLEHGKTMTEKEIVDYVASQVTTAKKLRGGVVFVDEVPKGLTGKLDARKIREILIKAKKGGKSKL
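Material: luciferase plus luciferin reagent, cell-free. Medium: PBS buffer for ATP. Also added: ATP substrate, dispensed from a 10.24 µM working solution in PBS. Doses: test compounds dosed from 2 mM stocks in 100% DMSO. Incubation: 10 min post-reagent at room temperature. Technique: light output (luminescence). Read-out basis: luminescence gain marking luciferase activators.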
FLuc inh counter: firefly luciferase enzyme inhibitors, primary screen, artefact control for luciferase-based inhibitor screens, biochemical, luminescence, ATPLite; Luciferin 4-monooxygenase (Photinus pyralis), P08659; 10 min; inhibition, % at 10 µM; 200,000 compounds, 1.5% hits; AID 1006, 2008;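 active means inhibition above about 50% when tested at 10 µM, limit read from the data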
PPC-1+TRAIL kill: compounds killing PPC-1 cancer cells with TRAIL present, primary screen, TRAIL potentiator project, ATPLite luminescence, uHTS; PPC-1 cells + TRAIL, ATPLite viability luminescence; cell killing (% activity), % at 4 µM or 5 µM; 220,000 compounds, 0.41% hits;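 active means cell killing above 50% in the first pass at 4 µM, then a duplicate retest at 5 µM averaging 50% or more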
Hits are given with their value; n = inactive; x = not tested or not shown. Rows were chosen to be rich in hits. Some 2% of all compounds tested hit in one or more screens of this group.

SMILES | HSP90 inh | C8 TRAIL sens | FLuc act counter | FLuc inh counter | PPC-1+TRAIL kill
Nc1nc(N)c2nc(-c3ccccc3)c(N)nc2n1 | n | 79 | n | n | n
O=C(NCCSCc1ccccc1)c1ccc(F)cc1 | n | n | n | n | n
CCN(CC)S(=O)(=O)c1cc(C(=O)Nc2ccccc2C(=O)O)ccc1OC | n | n | n | 59 | n
c1ccc(-c2nnc3sc(CN4CCC5(CC4)OCCO5)cn23)cc1 | n | 65.0 | n | n | n
CNC(=S)N/N=C/C1=CCC2CC1C2(C)C (centres undefined) | n | n | n | 62 | n
CCCc1[nH]n(-c2nc3ccccc3s2)c(=O)c1C=NCCCOC | n | n | x | x | n
Oc1ccc(/C=N/Nc2ncc(Br)cn2)c(O)c1 | n | 51 | n | n | n
O=C(NNc1nc(=O)c2cccnc2s1)c1ccccc1O | n | 53 | n | n | n
Nc1c(Cl)ncnc1N/N=C/c1ccnc2ccccc12 | n | n | n | 53 | n
Cc1cc(C(=O)N/N=C/c2cccc([N+](=O)[O-])c2)c(C)o1 | n | n | n | n | n
COc1ccccc1-c1cc2nc(-c3ccccc3)cc(N3CCN(C(=O)c4ccco4)CC3)n2n1 | x | 75 | x | x | x
COc1ccc(-c2oc3cccnc3c2/C=C/c2ccc(OC)c(OC)c2)cc1 | n | n | x | x | x
CC(C)c1nnc(NC(=O)c2nc(S(=O)(=O)Cc3ccccc3F)ncc2Cl)s1 | n | x | x | x | x
Cc1cccc(N(C(=O)CNC(=O)c2ccco2)C(C(=O)NC2CCCCC2)c2cccnc2)c1 (centres undefined) | n | n | x | x | x
CC1=CC(=C2C(=O)c3ccccc3C2=O)C=C(C)O1 | n | n | n | n | n
O=C(c1ccc(=O)[nH]n1)N1CCN(S(=O)(=O)c2cccc(F)c2)CC1 | x | n | x | x | x
O=C(N=Nc1c(O)n(Cc2ccccc2)c2ccccc12)c1ccc(O)cc1 | n | n | n | 51 | n
CC1CCN(CCNC(=O)c2ccc3c(=O)n(Cc4ccc(Cl)cc4)c(=S)[nH]c3c2)CC1 | n | 69.1 | x | x | x
O=C(Nc1ncc(Cl)cc1Cl)c1c(F)cccc1Cl | n | n | n | n | n
CCC1(C2C=COC=C2)NC(=O)NC1=O (centres undefined) | x | n | x | x | x
Clc1cccc(Cl)c1/C=C/c1nc2ccccc2[nH]1 | n | 67.8 | n | 82.1 | n
CCOc1ccc(NC(=O)c2nn(C)cc2Br)cc1 | n | n | n | 70 | n
COc1cc2ccccc2nn1 | n | n | x | x | n
COc1cccc(C(=O)Nc2nc3c(s2)CN(C)CC3)c1 | n | n | n | 56 | n
COc1cccc(C(c2c(C)[nH]n(-c3ccccc3)c2=O)c2c(C)[nH]n(-c3ccccc3)c2=O)c1O | x | n | x | x | x
SMILES | HSP90 inh | C8 TRAIL sens | FLuc act counter | FLuc inh counter | PPC-1+TRAIL kill
O=C(Nc1nncs1)c1cc2c(s1)CCC2 | n | n | n | 63 | n
O=C(Nc1ccc2c(c1)OCCO2)c1ccco1 | n | n | n | 50 | n
O=C(O)CN1C(=O)/C(=C/C=C/c2ccccc2)SC1=S | n | n | n | 79 | n
CCS(=O)(=O)c1cc([N+](=O)[O-])c(Sc2ccccc2NC(C)=O)s1 | n | n | x | x | n
O=C(CCc1nc(-c2ccccc2)no1)NCc1ccco1 | n | n | n | n | n
CC(=O)Nc1cc2nn(-c3ccccc3)nc2cc1Cl | n | n | n | 56 | n
O=S(=O)(/N=C(/c1ccccc1)N1CCCCC1)c1ccccc1 | n | n | n | n | n
COc1cccc(C(=O)N2CCC[C@@H]2C(=O)N2CCC[C@@H]2C(=O)NCc2ccccc2Cl)c1 | x | n | x | x | x
CSc1nnc(NC(=O)c2nc(S(=O)(=O)Cc3ccccc3F)ncc2Cl)s1 | n | 81 | x | x | x
Cc1cc(N2CCN(c3ccccc3)CC2)n2ncnc2n1 | n | n | n | n | n
O=[N+]([O-])c1nccn1CC(O)CO (centres undefined) | x | n | x | x | x
COc1cc(C(=O)Nc2nc(C)c(Cc3ccc4c(c3)OCO4)s2)cc(OC)c1OC | n | n | n | n | n
CNc1nc(-c2ccc3c(c2)CCN3C(=O)c2ccccc2F)c(C)s1 | n | n | n | n | n
CCNC(=S)NNC(=O)c1cc(-c2cccnc2)nc2ccccc12 | n | n | n | n | n
C#CCOCCOCCOCCNc1nc(N2CCN(C(=O)CCCCCCCCCCNC(=O)Cn3cc(CCCCCN)nn3)CC2)nc(N2CCN(C(=O)CCCCCCCCCCNC(=O)[C@H]([C@@H](C)CC)n3cc(CCCCCN)nn3)CC2)n1 | x | 75 | x | x | x
Cc1ccc(C2=NN=C(NC(=O)CSc3nncn3C)SC2)cc1 | n | n | n | 86 | n
Clc1ccccc1OCc1nc(-c2ccccn2)no1 | n | n | n | 51 | n
CSc1ccc(/C=C/C(=O)c2ccc(O)cc2)cc1 | n | n | n | 70 | n
CC(O)(c1cccnc1)c1nc(-c2ccc3c(c2)OCO3)cs1 (centres undefined) | x | n | x | x | x
Cc1nc2ccc(-c3nc4ccccc4o3)cc2[nH]1 | n | n | n | 63 | n
COc1ccc(-c2csc(NC3CCCCC3)n2)c(OC)c1 | n | n | x | x | x
COc1ccc(-n2ccnc2SCC(=O)c2c(N)n(C3CC3)c(=O)[nH]c2=O)cc1 | x | n | x | x | x
O=C(CSc1nc2ccccc2c(=O)[nH]1)Nc1ccc([N+](=O)[O-])cc1 | x | 61 | x | x | x
O=C(C[n+]1cc(-c2ccc(Cl)cc2)n2c1CCC2)Nc1nc(-c2ccc(F)cc2)cs1 | n | n | x | x | n
COc1cccc2cc(-c3nc4ccccc4[nH]3)c(=O)oc12 | n | 54.3 | x | x | x
SMILES | HSP90 inh | C8 TRAIL sens | FLuc act counter | FLuc inh counter | PPC-1+TRAIL kill
CC(C)CC(=O)Nc1ncc([N+](=O)[O-])s1 | n | n | x | x | n
C/C(=N/NC(=O)c1cc(C(C)C)[nH]n1)c1cccs1 | n | n | n | 70.3 | n
Cn1c(O)c(/C=N/Nc2ccccc2)c(=O)n(C)c1=O | 16 | n | n | n | n
COc1ccc(Cn2c(SCc3ccc(C)cc3)nc3cc(OC)c(OC)cc3c2=N)cc1Cl | n | 93.3 | n | n | n
Cc1onc(C(=O)N2CCN(Cc3ccccc3)CC2)c1[N+](=O)[O-] | n | n | n | n | n
NC(=O)c1sc2nc3c(cc2c1N)CCC3 | n | n | n | n | n
CCCC[n+]1ccn(C2=C([O-])c3ccccc3C(=O)/C2=N\S(=O)(=O)c2ccccc2)c1 | n | 51 | n | n | n
COc1ccc2cc(-c3[nH]ncc3CN3CCCN(c4ccccc4)CC3)ccc2c1 | n | n | n | n | n
COc1cc(/C=C/C(=O)O)cc(S(=O)(=O)Nc2ccc3nc(C)sc3c2)c1OC | 17 | n | x | x | n
COc1ccc(C(O)c2cnc(C)n2Cc2ccccc2)cc1 (centres undefined) | x | n | x | x | x
COc1ccc(C(=O)/C=C2\Sc3ccccc3N2C)cc1 | n | n | n | 71.3 | n
CSc1cc(-c2ccc(Cl)cc2)n(Cc2ccccc2)c(=O)c1C#N | n | 75 | n | n | n
